Rows were chosen to be rich in hits. Some 2.4% of all compounds tested hit in one or more screens of this group.
GASC-1 inh – inhibitors of GASC-1 histone demethylase, primary screen, biochemical, fluorescence, DELFIA europium | GST-JMJD2C(1-420) H3K9me3 demethylation | 330,000 tested, 0.069% active | Lysine-specific demethylase 4C (Homo sapiens), Q9H3R0 | inhibition, % at 2.35 µM | AID 2099, 2009;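 active means more than half of a compound's replicate wells show inhibition beyond 50%, single wells judged on their own value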;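 further: signal counts dimethyl H3K9 product captured on neutravidin plate; 0% = median of DMSO wells and 100% = 0.3 times that DMSO median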
H9c2 protect – cardioprotection against H2O2-induced cell death, primary screen, uHTS, H9c2 cells, ATPLite luminescence; H9c2 cardiomyocytes, H2O2 injury protection, 2 h; protection from H2O2 cell death, % at 20 µM; 360,000 tested, 0.63% active;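 active means compounds giving at least 50% protection of heart cells from peroxide-induced death in the single-dose screen, raw or plate-pattern-corrected value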;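 further: 0% = DMSO wells with peroxide and 100% = DMSO wells without peroxide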
PP5 inh – PP5 phosphatase inhibitors, primary screen, biochemical, fluorescence; 320,000 tested, 0.18% active; purified PP5c, OMFP substrate fluorescence; inhibition, % at 6.7 µM; Serine/threonine-protein phosphatase 5 (Homo sapiens), P53041; AID 1987, 2009;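 active means inhibition above the campaign's mean inhibition across all tested compounds plus 3 SD, cut at about 9.5% in these data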;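 further: 0% = DMSO only and 100% = 100 µM cantharidin control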
Target sequence (P53041 whole entry, looked up): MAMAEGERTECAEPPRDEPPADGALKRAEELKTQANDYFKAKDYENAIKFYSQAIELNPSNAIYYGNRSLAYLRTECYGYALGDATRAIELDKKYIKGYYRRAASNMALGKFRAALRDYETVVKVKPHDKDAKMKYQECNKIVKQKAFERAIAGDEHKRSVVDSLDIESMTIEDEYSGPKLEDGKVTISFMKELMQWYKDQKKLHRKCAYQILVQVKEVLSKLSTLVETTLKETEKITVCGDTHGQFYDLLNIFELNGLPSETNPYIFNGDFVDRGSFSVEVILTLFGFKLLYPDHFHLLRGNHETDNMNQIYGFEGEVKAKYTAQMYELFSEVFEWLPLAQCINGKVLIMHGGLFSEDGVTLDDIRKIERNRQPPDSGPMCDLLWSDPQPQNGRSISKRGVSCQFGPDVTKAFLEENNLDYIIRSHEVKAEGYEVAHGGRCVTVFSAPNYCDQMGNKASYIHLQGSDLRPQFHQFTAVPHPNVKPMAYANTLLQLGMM
Fh CTSL1 inh – Fasciola hepatica cathepsin L1 inhibitors, primary screen, counter-screen for PFM18AAP inhibitor project, biochemical, QFRET, fluorogenic peptide substrate; recombinant F. hepatica cathepsin L1, Z-Leu-Arg-MCA fluorescence; inhibition, % at 5.96 µM; 300,000 tested, 0.49% active; AID 1906, 2009;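 active means inhibition above the mean of all tested compounds plus 3 SD, set per screening campaign, cut at about 17% in these data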;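 further: 0% = plate median of test compound wells and 100% = 1 µM Z-Phe-Ala-diazomethylketone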
T cruzi repl – inhibitors of intracellular T. cruzi growth, primary screen, luminescence, NIH3T3 host cells. 300,000 tested, 1.4% active. AID 1885, 2009. T. cruzi beta-gal in NIH3T3, 90 h. inhibition, % (no concentration beside the values);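 active means mean inhibition across valid replicates above about 55%, limit read from the data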;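 further: signal also drops with host cell toxicity which is not excluded here; 0% = plate median of DMSO wells and 100% = zero luminescence signal; higher percent means less beta-gal luminescence so fewer parasites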
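Material: NIH/3T3 host cells with β-galactosidase reporter T. cruzi; Input: 5,000 host fibroblasts per well; Medium: DMEM, 2% fetal bovine serum; Compound: 50 nL DMSO compound solution per well; Schedule: 3 h host attachment, then at least 90 h co-culture; Detection: luminescent β-galactosidase signal after 60 min lysis.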
p-CIP stab down – p/CIP-EGFP fusion destabilizers, primary screen, fluorescence, F442A cells; 290,000 tested, 0.01% active; 16 h; decrease of EGFP signal, % at 10 µM;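 active means EGFP signal decrease of at least 30% at 10 µM or well 3 SD below plate mean, unless failing retest; inactive means the rest, including hits failing retest or dose response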
Active calls of the source: *; i = inactive; . = no result given.

SMILES	GASC-1 inh	H9c2 protect	PP5 inh	Fh CTSL1 inh	T cruzi repl	p-CIP stab down
COc1ccc(CN(Cc2cccnc2)S(=O)(=O)c2ccc(-n3cnnn3)c(C)c2)cc1OC	-2	4	1	-1	78*	-3
CCOC(=O)c1ccc(NC(=O)CN2C(=O)NC3(CCCCCCC3)C2=O)cc1	1	-3	1	.	.	.
Cc1ccccc1Nc1cc2ccccc2c(=O)[nH]1	0	-36	5	83*	19	-23
O=C(Nc1nnc(C2CC2)s1)c1cc(-c2ccccc2)nn1-c1ccccc1	0	52*	1	3	16	-6
CCOC(=O)N1CCC(c2nc3ccccc3[nH]2)CC1	53*	-1	0	0	-4	4
COC(CN(C)C(C(=O)NC1CCCCC1)c1ccccc1)OC (configuration not stated)	14	-3	0	-1	-2	-15
O=C(OCCOc1cccc(Cl)c1)c1cc(S(=O)(=O)N2CCCCC2)ccc1N1CCOCC1	-1	-14	3	1	65*	.
COC1CCN(Cc2c(C(=O)N3CCN(C4CCCCC4)CC3)nc3ccccn23)CC1	-9	7	-2	-15	59*	1
CCC(C)NC(=O)Cc1ccc(-c2ccccc2)cc1 (configuration not stated)	-4	-2	3	-4	62*	6
CC(OC(=O)Cn1[nH]c(=O)c2ccccc2c1=O)C(=O)Nc1ccc(Cl)cn1 (configuration not stated)	13	52*	2	.	.	.
O=C(CN1CCCC1)N/N=C/c1c(O)ccc2ccccc12	2	49	0	1	34	-1
CC(C)OCCCNc1nc2c(cnn2C)c(=O)[nH]1	.	2	.	.	.	.
COc1cccc(-c2nc(CCl)cs2)c1	8	0	1	4	61*	-4
COc1ccc(Cl)cc1Cn1c(C)c(C(=O)NCc2cccc(Cl)c2)sc1=O	.	4	.	.	.	.
O=C(/C=C/Nc1ccc(F)cc1)c1ccc(Br)cc1	-4	-9	2	0	-11	10
COc1c(/C=N/Nc2nc(N3CCCCC3)nc(N3CCCCC3)n2)cccc1[N+](=O)[O-]	36	-10	3	-1	50	-14
Cc1snc(SCc2ccc(Cl)cc2)c1C#N	-20	-10	-1	4	-1	-3
COC(=O)N1C(=O)[C@](c2ccccc2)(C2CCCCC2)N1C(=O)OC	2	56*	3	2	-21	3
CCOc1cc(/C=N/N=C(N)N)ccc1OCc1ccc(Cl)cc1	-15	-11	4	4	31	-8
O=S(=O)(c1ccc(Cl)cc1)N1CCC(N2CCOCC2)CC1	4	0	1	1	3	-9
O=C(N/N=C/c1cc([N+](=O)[O-])ccc1O)c1cccc2ccccc12	7	46	2	-1	55*	12
O=C(Nc1ccc(Cl)cc1)N1CCN(c2ccc3nnc(-c4ccc(F)cc4)n3n2)CC1	-6	53*	5	-1	52	-7
CC1CCC2(CC1)NC(=O)N(CC(=O)NCCc1ccc(F)cc1)C2=O (configuration not stated)	.	-7	-1	.	.	.
CC(C)c1ccc(NC(=O)C2(C)Cc3c(-c4cccc(C(N)=O)c4)ccnc3O2)cc1 (configuration not stated)	.	-4	.	.	.	.
CCOc1ccc2[nH]c(=O)c(CN(Cc3ccco3)Cc3nnnn3Cc3ccccc3)cc2c1	0	13	1	-2	1	-9
SMILES	GASC-1 inh	H9c2 protect	PP5 inh	Fh CTSL1 inh	T cruzi repl	p-CIP stab down
Cc1ccc(-c2c3c(nc4sc(C(N)=O)c(N)c24)CCCC3)o1	-1	-3	4	38*	-16	-14
O=C1CC(Sc2ncccn2)C(=O)N1c1ccccc1 (configuration not stated)	-16	-6	-1	-3	2	-5
CCN(CC)CCCn1c2c(c(SCC(=O)Nc3ccccc3Cl)nc1=O)CCC2	-5	5	0	2	6	.
CCN1CCN(c2ccc(S(=O)(=O)N3CCCCC3)cc2NC(=O)COc2ccc(F)cc2Cl)CC1	-14	-13	0	4	64*	4
CC(C)c1csc(CN2CCN(Cc3ccccc3)C(CCO)C2)n1 (configuration not stated)	0	-4	3	-3	5	-8
CC(=O)Nc1cccc(-c2cc(NC=O)c3ncc(-c4cccc(C(C)=O)c4)n3c2)c1	.	71*	.	.	.	.
Cn1c(N)c(C(=O)CSc2n[nH]c(-c3ccccc3)n2)c(=O)n(C)c1=O	-24	5	4	.	.	.
CC1(Oc2cccc(C#N)c2)CCN(Cc2csc3ccccc23)C1 (configuration not stated)	.	-3	.	.	.	.
OCCCNc1cc(-c2ccnc(Nc3cccc(Cl)c3)n2)ccn1	4	17	1	1	50	-21
Oc1ccccc1N=Nc1ccccc1O	21	27	.	.	59*	1
CCOC(=O)C1=C(C)NC(C)=C(C(=O)OCC)C1C(=O)OCC(=O)NC1CCCCC1	-1	83*	.	.	.	.
COc1cc(OC)c(/C=C2\C(=O)Nc3ccccc32)c(OC)c1	.	.	4	38*	.	.
COCCCNC(=O)c1ccc2nc([C@@H]3O[C@H](CO)[C@H](O)[C@H](O)[C@H]3O)[nH]c2c1	.	1	.	.	.	.
CCC(C)Sc1ccc([C@H]2N[C@@](Cc3ccccc3)(C(=O)OC)[C@H]3C(=O)N(CC)C(=O)[C@@H]23)cc1OC (some centres not stated)	-6	30	3	0	-8	.
COc1ccc(S(=O)(=O)N2CCOCC2)cc1C(=O)N(C)Cc1ccco1	-1	-3	.	.	.	.
COc1cc2c3nnc(-c4ccc(F)cc4)c-3cn(Cc3cccc(F)c3)c2cc1OC	7	-13	3	63*	1	-61
O=C(NCCc1ccc(F)cc1)C(=O)Nc1cc2c3c(c1)CC(=O)N3CCC2	i	53*	-1	-3	3	.
CSc1nc(NCCOCCO)c2sc3nc(-c4ccco4)c4c(c3c2n1)CCC4	11	27	1	17*	.	-8

Bioassay records (PubChem)
